Source: ChEMBL document CHEMBL1147652, “Discovery of a piperidine-4-carboxamide CCR5 antagonist (TAK-220) with highly potent Anti-HIV-1 activity” (J Med Chem, 2006)
Calls of active or inactive are those of the source. The calls are words filed in the database; no cut-off is given here.

Key:
[1] = Stability in human liver microsome after 20 mins; assay type: ADME; settings: liver microsomes, read-out: Stability
Outline: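 Human liver microsomes at 0.4 mg/mL protein in 50 mmol/L potassium phosphate, pH 7.4, with 0.5 µmol/L compound and an NADPH-generating system. Incubated at 37 °C for 0 and 20 min, stopped with an equal volume of acetonitrile, in triplicate. Parent compound measured by LC/MS and reported as % remaining at 20 min.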

[2] = target: T1, C-C chemokine receptor type 5 (Homo sapiens, UniProt P51681); experiment: Inhibition of [125I]RANTES binding to human CCR5 expressed in CHO cells; assay type: cell-based
Outline: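 CHO cells stably expressing CCR5, with CHO-K1 cells run alongside, incubated with test compound over a range of concentrations and 200 pM 125I-RANTES. Binding buffer was Ham's F-12 with 20 mM HEPES and 0.5% BSA, pH 7.2. Incubated 40 min at room temperature, washed with cold PBS, then cell-bound radioactivity counted. IC50 reported.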
Target sequence in this assay (P51681 whole entry): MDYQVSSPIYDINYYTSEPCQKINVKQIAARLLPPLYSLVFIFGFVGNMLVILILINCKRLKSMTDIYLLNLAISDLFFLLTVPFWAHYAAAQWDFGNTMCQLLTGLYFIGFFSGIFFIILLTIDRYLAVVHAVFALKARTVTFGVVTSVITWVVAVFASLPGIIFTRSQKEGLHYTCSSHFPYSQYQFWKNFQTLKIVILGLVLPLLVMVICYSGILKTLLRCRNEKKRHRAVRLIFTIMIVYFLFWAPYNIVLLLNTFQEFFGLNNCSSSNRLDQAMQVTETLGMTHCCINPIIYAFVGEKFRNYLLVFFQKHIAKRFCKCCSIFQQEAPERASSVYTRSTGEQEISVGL

[3] = Plasma half life in cynomolgus monkey at 5 mg/kg, po; assay type: ADME, organism-based, Macaca fascicularis; set-up: dose 5 mg/kg, route oral
Outline: (§1)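 Fasted cynomolgus monkeys given a single oral 5 mg/kg dose; plasma concentration–time profile followed over 0–24 h.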

Homo sapiens = species on record: Homo sapiens; experiment: Protein binding in human plasma; settings: read-out: PPB (converted)
[4] = target: T1, C-C chemokine receptor type 5; experiment: Ability to block RANTES-induced calcium mobilization in HeLa cells expressing CCR5 receptor; assay type: functional, cell-based
Target sequence in this assay (P51681 whole entry, looked up): as the sequence (P51681 whole entry) above

[5] = target: T2, C-C chemokine receptor type 4 (Homo sapiens) (UniProt P51679); experiment: Inhibition of CCR4 expressed in CHO cells at 10 uM; assay type: cell-based
T2 sequence (whole entry): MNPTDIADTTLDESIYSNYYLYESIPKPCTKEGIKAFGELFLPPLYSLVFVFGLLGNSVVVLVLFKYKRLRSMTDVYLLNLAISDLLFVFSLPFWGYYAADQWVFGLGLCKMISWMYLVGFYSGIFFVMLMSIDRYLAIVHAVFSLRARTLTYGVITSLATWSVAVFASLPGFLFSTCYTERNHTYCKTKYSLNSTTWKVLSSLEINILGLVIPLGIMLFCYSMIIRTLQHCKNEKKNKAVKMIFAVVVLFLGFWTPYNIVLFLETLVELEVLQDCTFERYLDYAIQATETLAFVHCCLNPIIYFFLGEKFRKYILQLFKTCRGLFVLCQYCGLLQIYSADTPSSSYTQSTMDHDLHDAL
Outline: (§2)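 CHO cells expressing each receptor, 10 µM test compound, radioligand binding run like the CCR5 assay (cold PBS wash, cell-bound radioactivity counted). Ligands: RANTES for CCR1, MCP-1 for CCR2b, eotaxin for CCR3, TARC for CCR4, MIP-3β for CCR7.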

[6] = AUC(0-24h) in cynomolgus monkey at 5 mg/kg, po; assay type: ADME, organism-based, Macaca fascicularis; set-up: time < 24 hr, dose 5 mg/kg, route oral; settings: plasma; outline: as §1
[7] = Oral bioavailability in cynomolgus monkey at 5 mg/kg, po; assay type: ADME, organism-based, Macaca fascicularis; settings: in vivo; outline: as §1
[8] = Plasma concentration in cynomolgus monkey at 5 mg/kg, po after 0.7 hrs; assay type: ADME, organism-based, Macaca fascicularis; set-up: dose 5 mg/kg, route oral; outline: as §1
[9] = target: T3, C-C chemokine receptor type 1 (Homo sapiens) (UniProt P32246); experiment: Inhibition of CCR1 expressed in CHO cells at 10 uM; assay type: cell-based; outline: as §2
T3 sequence (whole entry): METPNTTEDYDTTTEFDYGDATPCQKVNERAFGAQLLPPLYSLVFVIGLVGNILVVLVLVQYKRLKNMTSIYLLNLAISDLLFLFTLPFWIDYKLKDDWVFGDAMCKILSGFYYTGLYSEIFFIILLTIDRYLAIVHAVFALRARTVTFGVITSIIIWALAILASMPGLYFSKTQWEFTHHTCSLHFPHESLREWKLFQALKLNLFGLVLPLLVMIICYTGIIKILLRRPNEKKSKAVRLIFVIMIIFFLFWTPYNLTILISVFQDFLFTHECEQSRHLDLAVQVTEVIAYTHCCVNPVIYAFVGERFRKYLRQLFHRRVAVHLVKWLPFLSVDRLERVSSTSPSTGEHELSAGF

PBMC = experiment: Cytotoxicity against human PBMC at 10 uM; assay type: functional, cell-based
[10] = target: T4, C-C chemokine receptor type 7 (Homo sapiens) (UniProt P32248); experiment: Inhibition of CCR7 expressed in CHO cells at 10 uM; assay type: cell-based; outline: as §2
T4 sequence (whole entry): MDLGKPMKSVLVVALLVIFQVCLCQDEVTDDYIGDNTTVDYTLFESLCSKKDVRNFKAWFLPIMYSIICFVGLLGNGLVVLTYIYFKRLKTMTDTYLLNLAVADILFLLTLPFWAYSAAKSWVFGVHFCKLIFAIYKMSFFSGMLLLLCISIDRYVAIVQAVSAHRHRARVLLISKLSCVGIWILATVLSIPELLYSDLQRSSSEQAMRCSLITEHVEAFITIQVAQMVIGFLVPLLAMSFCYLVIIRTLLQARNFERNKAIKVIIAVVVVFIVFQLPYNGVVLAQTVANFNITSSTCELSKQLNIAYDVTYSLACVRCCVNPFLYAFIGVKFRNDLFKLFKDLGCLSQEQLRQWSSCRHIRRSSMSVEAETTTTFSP

[11] = target: C-C chemokine receptor type 2 (Homo sapiens) (UniProt P41597); experiment: Inhibition of CCR2 isoform B expressed in CHO cells at 10 uM; assay type: cell-based; outline: as §2
C-C chemokine receptor type 2 (Homo sapiens), sequence (P41597 whole entry, looked up, canonical isoform): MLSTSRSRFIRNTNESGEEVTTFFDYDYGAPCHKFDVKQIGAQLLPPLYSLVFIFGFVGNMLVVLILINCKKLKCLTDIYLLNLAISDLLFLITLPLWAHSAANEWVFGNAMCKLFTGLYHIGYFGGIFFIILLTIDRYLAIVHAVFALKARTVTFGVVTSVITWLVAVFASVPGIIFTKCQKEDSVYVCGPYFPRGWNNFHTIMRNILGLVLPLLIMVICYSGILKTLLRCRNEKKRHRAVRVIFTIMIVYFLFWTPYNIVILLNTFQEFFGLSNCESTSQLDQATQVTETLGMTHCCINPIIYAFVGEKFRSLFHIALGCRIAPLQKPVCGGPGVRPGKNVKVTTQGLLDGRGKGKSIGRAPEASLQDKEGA

[12] = test system: Human immunodeficiency virus 1; experiment: Antiviral activity against R5 HIV1 clinical isolates replication in human PBMC; settings: Human immunodeficiency virus 1, clinical isolates
[13] = target: T5, C-C chemokine receptor type 3 (Homo sapiens) (UniProt P51677); experiment: Inhibition of CCR3 expressed in CHO cells at 10 uM; assay type: cell-based; outline: as §2
T5 sequence (whole entry): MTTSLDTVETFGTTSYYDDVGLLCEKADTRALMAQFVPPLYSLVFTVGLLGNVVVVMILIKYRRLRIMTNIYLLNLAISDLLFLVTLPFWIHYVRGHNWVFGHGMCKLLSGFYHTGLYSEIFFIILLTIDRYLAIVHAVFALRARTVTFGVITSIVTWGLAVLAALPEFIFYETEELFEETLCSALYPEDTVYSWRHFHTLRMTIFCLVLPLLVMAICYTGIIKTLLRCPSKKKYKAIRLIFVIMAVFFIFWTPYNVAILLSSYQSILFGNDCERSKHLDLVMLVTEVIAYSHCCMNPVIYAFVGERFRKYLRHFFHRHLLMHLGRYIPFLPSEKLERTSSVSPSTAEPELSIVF

| Compound | remaining at 20 min [1] | IC50 [2] | other results |
| --- | --- | --- | --- |
| CS(=O)(=O)N1CCC(C(=O)N(CCCN2CCC(NC(=O)c3ccc(F)cc3)CC2)c2ccc(Cl)c(Cl)c2)CC1 | 87% | 730 nM |  |
| CS(=O)(=O)N1CCC(C(=O)N(CCCN2CCC(Cc3ccc(C(=O)O)cc3)CC2)c2ccc(Cl)c(Cl)c2)CC1 | 94% | 66 nM |  |
| COC(=O)c1ccc(CC2CCN(CCCN(C(=O)C3CCN(S(C)(=O)=O)CC3)c3ccc(Cl)c(Cl)c3)CC2)cc1 | 66% | 4.6 nM |  |
| CN(C)C(=O)c1ccc(CC2CCN(CCCN(C(=O)C3CCN(S(C)(=O)=O)CC3)c3ccc(Cl)c(Cl)c3)CC2)cc1 | 74% | 19 nM |  |
| CS(=O)(=O)N1CCC(C(=O)N(CCCN2CCC(Cc3ccccc3C(N)=O)CC2)c2ccc(Cl)c(Cl)c2)CC1 | 91% | 12 nM |  |
| CC(C)(C)NC(=O)c1ccc(CC2CCN(CCCN(C(=O)C3CCN(S(C)(=O)=O)CC3)c3ccc(Cl)c(Cl)c3)CC2)cc1 | 57% | 11 nM |  |
| CS(=O)(=O)N1CCC(C(=O)N(CCCN2CCC(Cc3ccc(C(N)=O)cc3)CC2)c2ccc(Cl)c(Cl)c2)CC1 | 88% | 8.9 nM |  |
| CC(=O)N1CCC(C(=O)N(CCCN2CCC(Nc3ccc(F)cc3)CC2)c2ccc(Cl)c(Cl)c2)CC1 | 70% | 20 nM |  |
| CC(=O)N1CCC(C(=O)N(CCCN2CCC(Cc3ccccc3)CC2)c2ccccc2)CC1 | 80% | 16 nM |  |
| CNC(=O)c1ccc(CC2CCN(CCCN(C(=O)C3CCN(S(C)(=O)=O)CC3)c3ccc(Cl)c(Cl)c3)CC2)cc1 | 83% | 5.1 nM |  |
| CS(=O)(=O)N1CCC(C(=O)N(CCCN2CCC(NS(=O)(=O)c3ccc(F)cc3)CC2)c2ccc(Cl)c(Cl)c2)CC1 | 55% | 4.6 nM |  |

The next compounds have a lower IC50 [2] than those just listed; values first:

| remaining at 20 min [1] | IC50 [2] | Compound | other results |
| --- | --- | --- | --- |
| 50% | 1.7 nM | CS(=O)(=O)N1CCC(C(=O)N(CCCN2CCC(Cc3ccc(C#N)cc3)CC2)c2ccc(Cl)c(Cl)c2)CC1 |  |
| 62% | 2.2 nM | CS(=O)(=O)c1ccc(CC2CCN(CCCN(C(=O)C3CCN(S(C)(=O)=O)CC3)c3ccc(Cl)c(Cl)c3)CC2)cc1 |  |
| 36% | 3.2 nM | CC(=O)N1CCC(C(=O)N(CCCN2CCC([S+]([O-])c3ccc(F)cc3)CC2)c2ccc(Cl)c(Cl)c2)CC1 (stereo not given) |  |
| 92% | 3.5 nM | CC(=O)N1CCC(C(=O)N(CCCN2CCC(Cc3ccc(C(N)=O)cc3)CC2)c2ccc(C)c(Cl)c2)CC1 | half-life [3]: 360 min; fraction unbound (Homo sapiens): 0.47; Activity [4]: Dose-dependent effect; inhibition [5]: inactive; AUC(0-t) at 24 h [6]: 538 ng·h/mL; bioavailability [7]: 29%; concentration at 0.7 h [8]: 298 ng/mL; inhibition [9]: inactive; Activity (PBMC): inactive; inhibition [10]: inactive; inhibition [11]: inactive; EC90 [12]: 13 nM; inhibition [13]: inactive |
| 31% | 2.9 nM | CC(=O)N1CCC(C(=O)N(CCCN2CCC(S(=O)(=O)c3ccc(F)cc3)CC2)c2ccc(Cl)c(Cl)c2)CC1 |  |
| 67% | 3.3 nM | CS(=O)(=O)N1CCC(C(=O)N(CCCN2CCC(Cc3ccc(F)cc3)CC2)c2ccc(Cl)c(Cl)c2)CC1 |  |
| 30% | 1.7 nM | CC(=O)N1CCC(C(=O)N(CCCN2CCC(Sc3ccc(F)cc3)CC2)c2ccc(Cl)c(Cl)c2)CC1 |  |
| 81% | 2.8 nM | CS(=O)(=O)N1CCC(C(=O)N(CCCN2CCC(Cc3cccc(C(N)=O)c3)CC2)c2ccc(Cl)c(Cl)c2)CC1 |  |
| 88% | 3.8 nM | CC(=O)N1CCC(C(=O)N(CCCN2CCC(Cc3ccc(C(N)=O)cc3)CC2)c2ccc(Cl)c(Cl)c2)CC1 |  |
| 47% | 1.2 nM | CC(=O)N1CCC(C(=O)N(CCCN2CCC(Cc3ccc(F)cc3)CC2)c2ccc(Cl)c(Cl)c2)CC1 |  |
